The full list was thinned out, with hits kept by preference.
Dynein transport = blocks dynein driven cargo transport along microtubules; 3617.4 mouse cells, GR-EGFP nuclear translocation imaging; test concentration mostly 20 µM; stimulated with dexamethasone, 1 µM; active compounds read low; z-score, hits read low; hit rate 0.47% among 220,000; AID 1381;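 active = plate z-score of nuclear minus cytoplasmic receptor signal below a set negative limit, without overly bright fluorescence or cell loss, cut at about -3.5 in these data, passing the limit was not always enough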;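 note: z-score of nuclear minus cytoplasmic ring GR-EGFP intensity difference per well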
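Medium: Induction medium lacking tetracycline, stripped serum | Probe or stimulus: 1.0 µM final dexamethasone stimulus | Schedule: 48 h induction, then 1 h compound, then 30 min agonist, 37 °C | Signal: Automated 10x imaging of fixed Hoechst-stained cells | Evaluation: Per-cell GR-EGFP intensity, nucleus versus surrounding cytoplasmic ring, well-averaged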
CHOP UPR activ = apoptotic UPR (CHOP) activation. CHO-CHOP luciferase reporter, luminescence; percent of tunicamycin response over DMSO baseline. activation, % at 10 µM. hit rate 0.34% among 330,000;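 active = at 10 µM dose, activation of 40% or more, normalized to positive control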;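 note: 100% = tunicamycin at 10 µg/mL and 0% = DMSO alone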
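Assay system: CHO-CHOP cells, stable luciferase reporter of PERK-eIF2a-CHOP signalling / Buffer or medium: F12 plus 10% serum / Compound dosing: one dose, 10 µM in 0.5% DMSO / Times: 6 h compound treatment, 37 °C / Technique: luciferase luminescence / Read-out: % reporter activation, DMSO baseline versus tunicamycin full activation / Benchmarks: tunicamycin and DMSO controls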
Lmaj promast = inhibitors of Leishmania major promastigote growth; Leishmania major promastigotes, resazurin fluorescence viability; inhibition, % at 10 µM; hit rate 9% among 200,000; in the data active = inhibition above about 50%;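 note: promastigotes grown with compound for 44 hours at 28 °C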
CHOP inh = inhibitors of CHOP induction in ER stress response | CHO-K1 CHOP-promoter luciferase, tunicamycin-induced, 15-18 h | AID 2732 | hit rate 3.8% among 220,000 | inhibition, % at 10 µM;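 active = compounds that reduced the stress-induced luciferase reporter signal by more than about 70% of percent inhibition, limit read from the data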;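 note: 0% = tunicamycin plus vehicle and 100% = wells without tunicamycin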
XBP1 UPR activ = adaptive UPR (XBP1) activation; activation, % at 20 µM; CHO-XBP1 luciferase reporter, IRE1-XBP1 UPR activation, luminescence; percent of tunicamycin response, DMSO as zero; hit rate 0.33% among 330,000;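 active = versus positive control, 20 µM dose yields 30% or more activation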;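 note: 100% = tunicamycin at 10 µg/mL and 0% = DMSO only wells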
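Material: CHO cell line with stable XBP1 luciferase reporter; schedule: 16-18 h cell attachment at 37 °C, then 6 h compound exposure; signal: glow luminescence from Steady-Glo reagent; medium: serum-containing F12 medium, 10% FBS; benchmarks: tunicamycin 10 µg/mL and vehicle-only wells; read-out: percent activation relative to tunicamycin reference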
T cruzi repl = T. cruzi replication inhibition; T. cruzi beta-gal in NIH3T3, luminescence, 90 h; inhibition, % (concentration not given with the values); hit rate 1.4% among 300,000;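 active = mean inhibition across valid replicates above about 55%, limit read from the data; inconclusive = mean below that limit but half or more replicates reach it; inactive = mean below it, under half of replicates reach it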;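 note: signal also drops with host cell toxicity which is not excluded here; 0% = plate median of DMSO wells and 100% = zero luminescence signal; higher percent means less beta-gal luminescence so fewer parasites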
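Assay system: NIH/3T3 fibroblasts plus reporter T. cruzi. Amount: NIH/3T3 cells, 5,000 per well. Buffer or medium: DMEM, 2% fetal bovine serum. Doses: compound pinned at 50 nL/well, DMSO. Schedule: ≥90 h infection period, 3 h prior cell attachment. Signal: luminescent β-galactosidase signal after 60 min lysis. Read-out: parasite load inhibition, %.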
* marks the source's active call; other numbers are inactive results; ? = inconclusive; . = no result shown.

SMILES	Dynein transport	CHOP UPR activ	Lmaj promast	CHOP inh	XBP1 UPR activ	T cruzi repl
CN1CCN(CCOCCOc2ccc(Br)cc2Cl)CC1	.	-1	.	.	-2	50
CC(NC(=O)Nc1ccc(Cl)cc1)c1ccccc1 (configuration not stated)	.	3	.	.	-2	-4
Oc1c(C(Nc2cccc(C(F)(F)F)c2)c2ccncc2)ccc2cccnc12 (configuration not stated)	0.09	12	100*	37	7	79*
O=C(CCn1cnc(-c2ccccc2)c1-c1ccccc1)N/N=C/c1ccccc1O	0.76	-4	98*	51	0	10
COc1ccc(CCN=c2c([N+](=O)[O-])nn(-c3cccc(C)c3)n2O)cc1OC	-0.0076	1	50	0	4	48
Cc1cc(C)cc(NC(=O)Nc2ccc3c(c2)N(C)C(=O)CS3)c1	-1.2	0	12	87*	-4	19
CCc1ccc(N(C(=O)CCC(=O)Nc2cc(C)on2)C(C(=O)NC2CCCC2)c2ccco2)cc1 (configuration not stated)	0.61	0	96*	37	-3	-11
COC(=O)[C@@]1(Cc2ccc(F)cc2)[C@H]2c3cc(C(=O)N4CCCC4)n(CCO)c3C[C@H]2CN1C(=O)c1ccccc1	-0.38	-1	11	19	0	.
O=C(NCC(=O)N1CCN(S(=O)(=O)c2ccccc2F)CC1)c1ccc(Br)o1	.	-2	.	.	-4	-3
Cc1cc(C)nc(NS(=O)(=O)c2ccc(N/C=C/C(=O)c3ccc(Cl)cc3)cc2)n1	0.14	3	58*	92*	2	-1
CCOC(=O)/C(=N\Nc1ccc(Cl)cc1)c1csc(Nc2ccccc2)n1	-0.076	0	8	-3	7	65*
O=C(Cn1c(/C=C/c2ccccc2)nc2ccccc21)Nc1ccc(F)cc1	-0.55	8	63*	31	-1	20
NS(=O)(=O)c1ccc(CCn2c(=S)[nH]c3ccc(F)cc3c2=O)cc1	-0.36	-2	76*	0	-2	0
COc1ccc(CC(=O)OC(C)C(=O)NC2CCCCC2C)cc1 (configuration not stated)	.	-1	.	.	0	.
CNC(=O)CN(c1cc([N+](=O)[O-])ccc1OC)S(C)(=O)=O	1.5	0	44	14	0	-6
CCn1ccnc1CN(C)Cc1cn(-c2cc(C)ccc2C)nc1-c1ccccc1	0.065	0	93*	14	4	10
O=C(Nc1ccccc1)C1=C[C@@H](c2csc3ccccc23)C[C@@H](OCc2ccc(CO)cc2)O1	-0.54	4	58*	32	-1	52
COC(=O)c1cc2ccsc2n1Cc1cccc(F)c1	-0.41	7	40	53	2	-19
CCCc1nnc(NC(=O)C2CCN(C(=O)C3CC(=O)N(c4ccc(C)cc4)C3)CC2)s1 (configuration not stated)	.	0	.	.	2	1
O=C(CSc1nnc(-c2ccc(F)cc2)o1)Nc1ccc(S(=O)(=O)N2CCCCCC2)cc1	-0.37	-2	-2	84*	-1	23
CCOC(=O)N1CCN(C(=S)Nc2ccc(C)c(C)c2)CC1	-0.38	2	-4	21	-2	-12
CC1CCC2(CC1)NC(=O)N(CC(=O)Nc1cccc(C#N)c1)C2=O (configuration not stated)	.	-2	.	.	-1	.
O=c1c2ccccc2[nH]c(=S)n1Cc1ccc2c(c1)OCO2	0.95	2	3	25	5	-18
OC1CCN(c2cc(-c3ccccc3)nc3cc(-c4ccc(F)cc4)nn23)CC1	-0.12	3	19	52	0	38
COc1ccc(C(=O)COc2ccccc2C(=O)Nc2ccccc2)cc1	0.65	4	15	2	-2	24
SMILES	Dynein transport	CHOP UPR activ	Lmaj promast	CHOP inh	XBP1 UPR activ	T cruzi repl
COc1ccc(OCC(=O)Nc2cc(-c3nn4c(C)nnc4s3)ccc2C)cc1	0.074	-1	-7	54	3	-3
Cc1cccc(C)c1Nc1nnc(SCC(=O)Nc2cc(S(=O)(=O)N3CCCCC3)ccc2Cl)s1	-0.75	2	50*	63	-1	6
Cc1ccc(-c2csc(NC(=O)c3ccc([N+](=O)[O-])o3)n2)cc1	.	3	.	.	1	70*
COc1cc(/C=N/NC(=O)c2cccnc2)ccc1OCC(=O)Nc1c(C)cc(C)cc1C	1.8	-3	54*	-7	2	-5
Cc1cccc(Nc2nc(OCC#N)nc(N(C)C)n2)c1	.	1	.	.	0	-15
CCc1[nH]nc2c1C(c1ccsc1)C(C#N)=C(N)O2 (configuration not stated)	-1.1	-5	27	34	-1	-7
CCN1CCN(c2ccc(S(=O)(=O)N3CCOCC3)cc2NC(=O)c2ccc(Cl)s2)CC1	.	2	.	.	-4	69*
O=C(c1ccc2c(=O)n(Cc3ccc4c(c3)OCO4)c(=S)[nH]c2c1)N1CCCCC1	1.6	4	-3	92*	-1	-19
OC(CSc1c(Cl)cccc1Cl)CN1CCN(c2ccc(F)cc2)CC1 (configuration not stated)	-0.19	-2	63*	88*	-2	37
O=C(CSCc1ccc(Cl)cc1)Nc1ccccc1C(=O)N1CCOCC1	-0.1	-1	-4	24	1	8
CC(C)c1ccc2oc(=O)cc(CN3CCCCC3)c2c1	.	0	.	.	-8	12
O=C(NC(Cc1ccccc1)C(=O)NC(Cc1ccccc1)C(=O)O)c1ccccc1 (configuration not stated)	-1.1	0	57*	-4	-3	3
Cc1ccc(-c2nc3c(c(=O)[nH]c(=O)n3Cc3ccccc3)n2C)s1	-0.013	2	.	3	-1	-10
CCc1nnc(SCC(=O)NC2CCCC2)nc1CC	1.4	-2	-4	74*	0	-22
O=C(NCc1cn(-c2ccccc2)nc1-c1ccc(F)cc1)c1cccc([N+](=O)[O-])c1	0.29	2	81*	52	0	61*
COc1ccc(CSc2nc(C)[nH]c2[N+](=O)[O-])cc1[N+](=O)[O-]	0.35	1	.	5	-2	-1
COc1ccc(C(=O)C2CCCN(Cc3ccc4nonc4c3)C2)cc1OC (configuration not stated)	1.5	1	89*	22	-1	7
CC1CN(CCCOc2ccc([N+](=O)[O-])cc2)CC(C)O1 (configuration not stated)	-0.62	-1	91*	-2	0	2
CC1CC(OCC(O)CN2CCN(Cc3ccccc3)CC2)CC(C)(C)C1 (configuration not stated)	-0.7	16	93*	40	-5	27
CCc1ccccc1NC(=O)c1ccccc1Sc1ccc([N+](=O)[O-])cc1Cl	0.36	-1	97*	18	0	52
O=C(N/C(=C\c1cccc([N+](=O)[O-])c1)C(=O)N1CCOCC1)c1cccc(Br)c1	.	0	.	.	0	-2
COc1cccc(CN(Cc2cccnc2)S(=O)(=O)c2ccc(-n3cnnn3)c(C)c2)c1	-0.85	-1	100*	16	-2	8
COc1ccc(C(=O)NCC(c2cccnc2)N2CCN(c3ccccc3OC)CC2)cc1OC (configuration not stated)	0.78	-1	74*	-4	-2	41
O=C(NCC(c1ccco1)N1CCCCC1)c1cccnc1 (configuration not stated)	.	-1	.	.	-3	.

Compound activity as filed in PubChem BioAssay.
